# Measured values: article PMC5615838 (Toxicology Reports, 2016)
# Tests used:
# [1] = system: GPCRs, ion channels, nuclear receptors, transporters; assay: lead profiling receptor screen; type: binding; details: 10 μM
# CYP2D6 = CYP2D6 (Homo sapiens, UniProt P10635); assay: CYP inhibition, LC–MS/MS assay in human liver microsomes; type: in vitro ADME; details: pooled human liver microsomes, probe bufuralol
# How it was run: (§1)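 Follow-up CYP panel in pooled human liver microsomes with CYP-specific probe substrates; CYP-specific metabolites quantified by LC-MS/MS. Test compound at 10 μM. Percent inhibition reported.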
# [2] = toxicokinetics in 90-day toxicity study; type: in vivo, rat; details: for AUC(0-t) / Cmax: rat, plasma, po; for AUC(0-t): AUC0-24h
# How it was run: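 In the 90-day dietary study (10, 30, 100 mg/kg bw/day), plasma taken at 6 time points over 24 h on Day 7, Week 6 and Week 13, assayed by validated LC-MS/MS. […] Accumulation ratio = AUC0-24h at Week 6 or 13 / Day 7.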
# CYP1A2 = target: T1, CYP1A2 (Homo sapiens, UniProt P05177); assay: CYP inhibition, LC–MS/MS assay in human liver microsomes; type: in vitro ADME; details: pooled human liver microsomes, probe phenacetin
# T1 sequence (P05177 1-516): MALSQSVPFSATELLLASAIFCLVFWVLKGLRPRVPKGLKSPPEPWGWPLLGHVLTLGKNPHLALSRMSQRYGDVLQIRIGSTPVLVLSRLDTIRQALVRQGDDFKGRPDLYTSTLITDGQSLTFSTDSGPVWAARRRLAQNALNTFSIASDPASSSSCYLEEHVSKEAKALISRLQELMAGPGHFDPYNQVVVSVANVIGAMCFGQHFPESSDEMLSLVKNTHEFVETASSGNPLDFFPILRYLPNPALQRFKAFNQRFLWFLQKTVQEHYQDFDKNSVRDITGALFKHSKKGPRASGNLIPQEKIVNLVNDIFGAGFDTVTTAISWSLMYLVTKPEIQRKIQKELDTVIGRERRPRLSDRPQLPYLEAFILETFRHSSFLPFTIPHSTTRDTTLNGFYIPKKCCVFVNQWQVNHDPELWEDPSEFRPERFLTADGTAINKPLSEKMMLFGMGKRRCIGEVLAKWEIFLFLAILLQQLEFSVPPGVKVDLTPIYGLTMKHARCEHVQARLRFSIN
# How it was run: as §1
# [3] = female, Sprague-Dawley [Crl:CD(SD)], 10 mg/kg, Day 7, 10 mg/kg bw, F
# [4] = female, Sprague-Dawley [Crl:CD(SD)], 10 mg/kg, Week 13, 10 mg/kg bw, F
# [5] = female, Sprague-Dawley [Crl:CD(SD)], 30 mg/kg, Day 7, 30 mg/kg bw, F
# [6] = female, Sprague-Dawley [Crl:CD(SD)], 30 mg/kg, Week 13, 30 mg/kg bw, F
# [7] = female, Sprague-Dawley [Crl:CD(SD)], 100 mg/kg, Day 7, 100 mg/kg bw, F
# [8] = female, Sprague-Dawley [Crl:CD(SD)], 100 mg/kg, Week 13, 100 mg/kg bw, F
# [9] = female, Sprague-Dawley, 10 mg/kg, Week 6, 10 mg/kg bw, F
# [10] = female, Sprague-Dawley, 30 mg/kg, Week 6, 30 mg/kg bw, F
# [11] = female, Sprague-Dawley, 100 mg/kg, Week 6, 100 mg/kg bw, F
# [12] = male, Sprague-Dawley [Crl:CD(SD)], 10 mg/kg, Day 7, 10 mg/kg bw, M
# [13] = male, Sprague-Dawley [Crl:CD(SD)], 10 mg/kg, Week 13, 10 mg/kg bw, M
# [14] = male, Sprague-Dawley [Crl:CD(SD)], 30 mg/kg, Day 7, 30 mg/kg bw, M
# [15] = male, Sprague-Dawley [Crl:CD(SD)], 30 mg/kg, Week 13, 30 mg/kg bw, M
# [16] = male, Sprague-Dawley [Crl:CD(SD)], 100 mg/kg, Day 7, 100 mg/kg bw, M
# [17] = male, Sprague-Dawley [Crl:CD(SD)], 100 mg/kg, Week 13, 100 mg/kg bw, M
# [18] = male, Sprague-Dawley, 10 mg/kg, Week 6, 10 mg/kg bw, M
# [19] = male, Sprague-Dawley, 30 mg/kg, Week 6, 30 mg/kg bw, M
# [20] = male, Sprague-Dawley, 100 mg/kg, Week 6, 100 mg/kg bw, M
# Chain of CYP2D6 (P10635 whole entry): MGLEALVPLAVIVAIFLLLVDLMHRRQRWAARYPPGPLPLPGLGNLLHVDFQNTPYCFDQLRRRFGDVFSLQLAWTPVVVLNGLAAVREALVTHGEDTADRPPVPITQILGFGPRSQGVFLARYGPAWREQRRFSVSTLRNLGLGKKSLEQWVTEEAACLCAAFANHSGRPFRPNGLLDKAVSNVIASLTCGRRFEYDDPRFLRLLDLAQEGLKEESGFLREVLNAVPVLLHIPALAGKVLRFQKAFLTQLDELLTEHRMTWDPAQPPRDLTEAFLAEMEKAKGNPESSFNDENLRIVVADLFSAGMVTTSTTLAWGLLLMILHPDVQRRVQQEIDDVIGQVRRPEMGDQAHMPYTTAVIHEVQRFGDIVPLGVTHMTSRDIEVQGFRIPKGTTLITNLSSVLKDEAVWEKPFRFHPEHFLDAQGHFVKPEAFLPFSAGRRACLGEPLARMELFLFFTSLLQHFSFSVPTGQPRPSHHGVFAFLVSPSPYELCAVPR
compound,measurement,setting,value
"Cc1noc(C)c1Cn1cc(N2C(=O)CN(Cc3cccc(O)c3)C2=O)cn1 [S6821, 3-(1-((3,5-dimethylisoxazol-4-yl)methyl)-1H-pyrazol-4-yl)-1-(3-hydroxybenzyl)imidazolidine-2,4-dione]",significant responses (≥50% inhibition or stimulation),[1],No significant responses
same,inhibition at 10 µM,CYP2D6,-2%
same,Cmax and AUC0-24h higher than predicted from a linear relationship,"[2]; 100 mg/kg bw/day, females",~1.3 fold
same,Cmax and AUC0-24h lower than predicted from a linear relationship,"[2]; 100 mg/kg bw/day, males",~32%
same,AUC0-24h/dose,"[2]; Day 7, 10 mg/kg bw, F",12.2 ng·h/mL/mg/kg
same,AUC0-24h Ratio,"[2]; Day 7, 10 mg/kg bw, F",1
same,Cmax Ratio,"[2]; Day 7, 10 mg/kg bw, F",1
same,AUC0-24h/dose,"[2]; Day 7, 10 mg/kg bw, M",11.8 ng·h/mL/mg/kg
same,AUC0-24h Ratio,"[2]; Day 7, 10 mg/kg bw, M",1
same,Cmax Ratio,"[2]; Day 7, 10 mg/kg bw, M",1
same,AUC0-24h/dose,"[2]; Day 7, 30 mg/kg bw, F",14.5 ng·h/mL/mg/kg
same,AUC0-24h Ratio,"[2]; Day 7, 30 mg/kg bw, F",3.5
same,Cmax Ratio,"[2]; Day 7, 30 mg/kg bw, F",3.8
same,AUC0-24h/dose,"[2]; Day 7, 30 mg/kg bw, M",9.83 ng·h/mL/mg/kg
same,AUC0-24h Ratio,"[2]; Day 7, 30 mg/kg bw, M",2.5
same,Cmax Ratio,"[2]; Day 7, 30 mg/kg bw, M",2.8
same,AUC0-24h/dose,"[2]; Day 7, 100 mg/kg bw, F",15.0 ng·h/mL/mg/kg
same,AUC0-24h Ratio,"[2]; Day 7, 100 mg/kg bw, F",12.3
same,Cmax Ratio,"[2]; Day 7, 100 mg/kg bw, F",13.7
same,AUC0-24h/dose,"[2]; Day 7, 100 mg/kg bw, M",8.44 ng·h/mL/mg/kg
same,AUC0-24h Ratio,"[2]; Day 7, 100 mg/kg bw, M",7.2
same,Cmax Ratio,"[2]; Day 7, 100 mg/kg bw, M",6.8
same,ACUM Ratio,"[2]; Week 6, 10 mg/kg bw, F",0.93
same,AUC0-24h/dose,"[2]; Week 6, 10 mg/kg bw, F",11.3 ng·h/mL/mg/kg
same,AUC0-24h Ratio,"[2]; Week 6, 10 mg/kg bw, F",1
same,Cmax Ratio,"[2]; Week 6, 10 mg/kg bw, F",1
same,ACUM Ratio,"[2]; Week 6, 10 mg/kg bw, M",1.07
same,AUC0-24h/dose,"[2]; Week 6, 10 mg/kg bw, M",12.6 ng·h/mL/mg/kg
same,AUC0-24h Ratio,"[2]; Week 6, 10 mg/kg bw, M",1
same,Cmax Ratio,"[2]; Week 6, 10 mg/kg bw, M",1
same,ACUM Ratio,"[2]; Week 6, 30 mg/kg bw, F",0.76
same,AUC0-24h/dose,"[2]; Week 6, 30 mg/kg bw, F",11.0 ng·h/mL/mg/kg
same,AUC0-24h Ratio,"[2]; Week 6, 30 mg/kg bw, F",2.9
same,Cmax Ratio,"[2]; Week 6, 30 mg/kg bw, F",2.8
same,ACUM Ratio,"[2]; Week 6, 30 mg/kg bw, M",0.99
same,AUC0-24h/dose,"[2]; Week 6, 30 mg/kg bw, M",9.77 ng·h/mL/mg/kg
same,AUC0-24h Ratio,"[2]; Week 6, 30 mg/kg bw, M",2.3
same,Cmax Ratio,"[2]; Week 6, 30 mg/kg bw, M",2.3
same,ACUM Ratio,"[2]; Week 6, 100 mg/kg bw, F",0.87
same,AUC0-24h/dose,"[2]; Week 6, 100 mg/kg bw, F",13.0 ng·h/mL/mg/kg
same,AUC0-24h Ratio,"[2]; Week 6, 100 mg/kg bw, F",11.5
same,Cmax Ratio,"[2]; Week 6, 100 mg/kg bw, F",15.1
same,ACUM Ratio,"[2]; Week 6, 100 mg/kg bw, M",0.90
same,AUC0-24h/dose,"[2]; Week 6, 100 mg/kg bw, M",7.58 ng·h/mL/mg/kg
same,AUC0-24h Ratio,"[2]; Week 6, 100 mg/kg bw, M",6.0
same,Cmax Ratio,"[2]; Week 6, 100 mg/kg bw, M",4.1
same,ACUM Ratio,"[2]; Week 13, 10 mg/kg bw, F",1.02
same,AUC0-24h/dose,"[2]; Week 13, 10 mg/kg bw, F",12.5 ng·h/mL/mg/kg
same,AUC0-24h Ratio,"[2]; Week 13, 10 mg/kg bw, F",1
same,Cmax Ratio,"[2]; Week 13, 10 mg/kg bw, F",1
same,ACUM Ratio,"[2]; Week 13, 10 mg/kg bw, M",1.04
same,AUC0-24h/dose,"[2]; Week 13, 10 mg/kg bw, M",12.3 ng·h/mL/mg/kg
same,AUC0-24h Ratio,"[2]; Week 13, 10 mg/kg bw, M",1
same,Cmax Ratio,"[2]; Week 13, 10 mg/kg bw, M",1
same,ACUM Ratio,"[2]; Week 13, 30 mg/kg bw, F",0.79
same,AUC0-24h/dose,"[2]; Week 13, 30 mg/kg bw, F",11.5 ng·h/mL/mg/kg
same,AUC0-24h Ratio,"[2]; Week 13, 30 mg/kg bw, F",2.8
same,Cmax Ratio,"[2]; Week 13, 30 mg/kg bw, F",2.4
same,ACUM Ratio,"[2]; Week 13, 30 mg/kg bw, M",1.03
same,AUC0-24h/dose,"[2]; Week 13, 30 mg/kg bw, M",10.2 ng·h/mL/mg/kg
same,AUC0-24h Ratio,"[2]; Week 13, 30 mg/kg bw, M",2.5
same,Cmax Ratio,"[2]; Week 13, 30 mg/kg bw, M",3.1
same,ACUM Ratio,"[2]; Week 13, 100 mg/kg bw, F",1.11
same,AUC0-24h/dose,"[2]; Week 13, 100 mg/kg bw, F",16.7 ng·h/mL/mg/kg
same,AUC0-24h Ratio,"[2]; Week 13, 100 mg/kg bw, F",13.4
same,Cmax Ratio,"[2]; Week 13, 100 mg/kg bw, F",12.9
same,ACUM Ratio,"[2]; Week 13, 100 mg/kg bw, M",1.10
same,AUC0-24h/dose,"[2]; Week 13, 100 mg/kg bw, M",9.25 ng·h/mL/mg/kg
same,AUC0-24h Ratio,"[2]; Week 13, 100 mg/kg bw, M",7.5
same,Cmax Ratio,"[2]; Week 13, 100 mg/kg bw, M",9.1
same,AUC(0-t),[2]; [3],122 ng·h/mL
same,AUC(0-t),[2]; [4],125 ng·h/mL
same,Cmax,[2]; [3],7.22 ng/mL
same,Cmax,[2]; [4],8.32 ng/mL
same,AUC(0-t),[2]; [5],436 ng·h/mL
same,AUC(0-t),[2]; [6],344 ng·h/mL
same,Cmax,[2]; [5],27.7 ng/mL
same,Cmax,[2]; [6],19.8 ng/mL
same,AUC(0-t),[2]; [7],1500 ng·h/mL
same,AUC(0-t),[2]; [8],1670 ng·h/mL
same,Cmax,[2]; [7],99 ng/mL
same,Cmax,[2]; [8],107 ng/mL
same,AUC(0-t),[2]; [9],113 ng·h/mL
same,Cmax,[2]; [9],6.34 ng/mL
same,AUC(0-t),[2]; [10],331 ng·h/mL
same,Cmax,[2]; [10],17.5 ng/mL
same,AUC(0-t),[2]; [11],1300 ng·h/mL
same,Cmax,[2]; [11],95.6 ng/mL
same,AUC(0-t),[2]; [12],118 ng·h/mL
same,AUC(0-t),[2]; [13],123 ng·h/mL
same,Cmax,[2]; [12],6.05 ng/mL
same,Cmax,[2]; [13],5.99 ng/mL
same,AUC(0-t),[2]; [14],295 ng·h/mL
same,AUC(0-t),[2]; [15],305 ng·h/mL
same,Cmax,[2]; [14],16.7 ng/mL
same,Cmax,[2]; [15],18.3 ng/mL
same,AUC(0-t),[2]; [16],844 ng·h/mL
same,AUC(0-t),[2]; [17],925 ng·h/mL
same,Cmax,[2]; [16],41.4 ng/mL
same,Cmax,[2]; [17],54.7 ng/mL
same,AUC(0-t),[2]; [18],126 ng·h/mL
same,Cmax,[2]; [18],10.7 ng/mL
same,AUC(0-t),[2]; [19],293 ng·h/mL
same,Cmax,[2]; [19],24.6 ng/mL
same,AUC(0-t),[2]; [20],758 ng·h/mL
same,Cmax,[2]; [20],43.7 ng/mL
same,inhibition at 10 µM,CYP1A2,18%
